# System: PC3 xenografts
# Assay: PET imaging of PC3 xenografted Nu/Nu mice
# Type: in vivo, mouse
# Conditions: 15 MBq injected, 20-minute scan
# Summary of the method: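 Male Nu/Nu mice (4–6 weeks old) got s.c. PC3 cells (1 × 10^6 in PBS, shoulders) or LNCaP cells (2.5 × 10^6 in PBS/Matrigel 1:1, hips). Tumors grew ≥4 weeks to ≥5 mm. Under isoflurane, mice received i.v. 3.7–7.4 MBq 64Cu peptide or 15 MBq [18F]-FDG, on a heated bed. Scans ran 20 min on small-animal PET with 3D MLEM reconstruction. ROI activity was expressed per cm³ as % injected dose.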
compound,measurement,value
"OC[C@H]1OC(O)[C@H]([18F])[C@@H](O)[C@@H]1O (stereo partly drawn) [[^18F]-FDG, [^18F]-fluoro-2-deoxy-D-glucose]",PC3 tumor [18F]-FDG uptake (PET),faultless

# — PMC4235008 (Neoplasia (New York, N.Y.), 2014)
